{"source": "ChEMBL document CHEMBL5696444", "about": "(Nat Commun, 2017)", "key": {"[1]": {"biological_target": "SRSF protein kinase 2 (Homo sapiens) (UniProt P78362)", "test": "Inhibition of SRPK2 (unknown origin) at 1110 nM in the presence of ATP by Kinome scan method relative to control", "details": "time > 6.0 hrs"}, "HCT-116 [2]": {"test_system": "HCT-116", "test": "Induction of cell cycle arrest in human HCT-116 cells assessed as sub G0/G1 phase at 0.1 uM incubated for 6 hrs by flow cytometry analysis (Rvb=1.6%)", "assay_type": "functional"}, "HCT-116 [3]": {"test_system": "HCT-116", "test": "Induction of cell cycle arrest in human HCT-116 cells assessed as G0/G1 phase at 5 uM incubated for 6 hrs by flow cytometry analysis (Rvb=35.0%)", "assay_type": "functional"}, "[4]": {"biological_target": "Ribosomal protein S6 kinase beta-1 (Homo sapiens) (UniProt P23443)", "test": "Inhibition of RPS6KB1 (unknown origin) at 1000 nM in the presence of ATP by Kinome scan method relative to control"}, "[5]": {"biological_target": "Dual specificity protein kinase CLK1 (Homo sapiens) (UniProt P49759)", "sequence (P49759 whole entry, looked up, canonical isoform)": "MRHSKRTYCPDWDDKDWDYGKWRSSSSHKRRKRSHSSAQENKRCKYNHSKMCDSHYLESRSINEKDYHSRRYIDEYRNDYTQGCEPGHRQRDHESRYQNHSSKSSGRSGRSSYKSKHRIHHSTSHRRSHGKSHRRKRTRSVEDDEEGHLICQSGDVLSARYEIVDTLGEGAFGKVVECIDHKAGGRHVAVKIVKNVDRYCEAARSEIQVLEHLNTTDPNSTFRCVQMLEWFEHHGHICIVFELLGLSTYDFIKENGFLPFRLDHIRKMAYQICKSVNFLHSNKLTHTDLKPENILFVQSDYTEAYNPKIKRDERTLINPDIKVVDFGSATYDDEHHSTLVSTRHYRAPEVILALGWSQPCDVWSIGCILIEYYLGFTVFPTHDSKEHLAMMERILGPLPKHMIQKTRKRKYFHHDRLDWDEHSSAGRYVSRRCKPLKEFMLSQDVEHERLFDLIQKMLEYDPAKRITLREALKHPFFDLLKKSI", "test": "Inhibition of CLK (unknown origin) in human 184-hTERT cells assessed as induction in alternative splicing effect in S6K skipped exon incubated for 6 hrs by RT-PCR analysis", "assay_type": "cell-based", "details": "dose 0.2-5 µM", "in_short": "(§1)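 Cells exposed to graded T3 concentrations for 6 h (chosen to avoid cytotoxicity), with a DMSO vehicle control. Total RNA was reverse-transcribed with oligo-dT primers. Targeted splice or conjoined-gene products were quantified by real-time qPCR or by targeted next-generation sequencing. Conjoined-gene isoform expression was normalized to a sequenced housekeeping gene.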"}, "[6]": {"biological_target": "Proto-oncogene tyrosine-protein kinase Src (Homo sapiens) (UniProt P12931)", "test": "Inhibition of SRC (unknown origin) at 100 nM in the presence of ATP by Kinome scan method relative to control"}, "[7]": {"biological_target": "Calcium/calmodulin-dependent protein kinase type 1 (Homo sapiens) (UniProt Q14012)", "sequence (Q14012 whole entry, looked up)": "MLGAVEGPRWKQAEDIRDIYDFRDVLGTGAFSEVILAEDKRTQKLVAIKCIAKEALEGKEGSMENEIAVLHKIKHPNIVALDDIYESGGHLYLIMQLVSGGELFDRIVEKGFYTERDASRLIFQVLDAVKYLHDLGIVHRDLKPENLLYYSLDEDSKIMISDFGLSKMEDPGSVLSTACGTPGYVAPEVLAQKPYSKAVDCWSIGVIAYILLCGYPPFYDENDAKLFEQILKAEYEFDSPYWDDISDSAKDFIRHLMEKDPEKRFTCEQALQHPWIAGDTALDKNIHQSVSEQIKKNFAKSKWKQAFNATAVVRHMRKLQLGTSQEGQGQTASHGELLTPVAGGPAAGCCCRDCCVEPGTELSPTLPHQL", "test": "Inhibition of CAMK1 (unknown origin) at 100 nM in the presence of ATP by Kinome scan method relative to control"}, "[8]": {"biological_target": "Dual specificity protein kinase CLK1 (Homo sapiens) (UniProt P49759)", "test": "Inhibition of CLK (unknown origin) in human 184-hTERT cells assessed as induction in alternative splicing effect in S6K canonical isoform incubated for 6 hrs by RT-PCR analysis", "assay_type": "cell-based", "details": "dose 0.2-5 µM", "in_short": "as §1"}, "[9]": {"biological_target": "MAP kinase-activated protein kinase 2 (Homo sapiens) (UniProt P49137)", "sequence (P49137 whole entry, looked up)": "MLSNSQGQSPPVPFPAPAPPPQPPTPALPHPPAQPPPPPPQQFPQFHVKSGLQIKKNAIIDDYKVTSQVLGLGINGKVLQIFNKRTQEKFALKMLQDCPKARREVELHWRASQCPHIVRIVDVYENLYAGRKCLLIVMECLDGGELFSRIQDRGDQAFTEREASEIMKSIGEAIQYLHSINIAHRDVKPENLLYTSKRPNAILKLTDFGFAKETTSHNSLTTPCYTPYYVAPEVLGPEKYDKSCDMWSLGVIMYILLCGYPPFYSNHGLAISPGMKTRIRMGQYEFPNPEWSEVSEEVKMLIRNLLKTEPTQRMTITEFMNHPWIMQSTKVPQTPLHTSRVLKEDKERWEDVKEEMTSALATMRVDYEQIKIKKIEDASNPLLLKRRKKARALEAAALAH", "test": "Inhibition of MAPKAPK2 (unknown origin) at 100 nM in the presence of ATP by Kinome scan method relative to control"}, "[10]": {"biological_target": "Aurora kinase B (Homo sapiens) (UniProt Q96GD4)", "sequence (Q96GD4 whole entry)": "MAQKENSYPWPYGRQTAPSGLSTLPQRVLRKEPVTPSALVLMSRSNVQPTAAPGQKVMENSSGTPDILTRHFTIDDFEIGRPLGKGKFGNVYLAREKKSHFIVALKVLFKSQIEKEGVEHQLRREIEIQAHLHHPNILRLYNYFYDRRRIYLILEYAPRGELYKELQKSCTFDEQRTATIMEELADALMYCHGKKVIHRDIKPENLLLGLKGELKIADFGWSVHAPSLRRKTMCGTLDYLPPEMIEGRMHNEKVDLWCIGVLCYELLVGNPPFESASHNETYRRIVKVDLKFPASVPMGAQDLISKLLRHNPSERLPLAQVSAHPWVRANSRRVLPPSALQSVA", "test": "Inhibition of AURKB (unknown origin) at 100 nM in the presence of ATP by Kinome scan method relative to control"}, "[11]": {"biological_target": "CDK7/Cyclin H/MNAT1 (Homo sapiens) (UniProt P51946+P50613+P51948)", "test": "Inhibition of CDK7/cyclin H/MNAT1 (unknown origin) at 1000 nM in the presence of ATP by Kinome scan method relative to control", "assay_type": "protein-complex assay"}, "[12]": {"biological_target": "Serine/threonine-protein kinase PLK1 (Homo sapiens) (UniProt P53350)", "test": "Inhibition of PLK1 (unknown origin) at 1000 nM in the presence of ATP by Kinome scan method relative to control"}, "[13]": {"biological_target": "Death-associated protein kinase 1 (Homo sapiens) (UniProt P53355)", "test": "Inhibition of DAPK1 (unknown origin) at 1000 nM in the presence of ATP by Kinome scan method relative to control"}, "[14]": {"biological_target": "Calcium/calmodulin-dependent protein kinase type 1 (Homo sapiens) (UniProt Q14012)", "test": "Inhibition of CAMK1 (unknown origin) at 1000 nM in the presence of ATP by Kinome scan method relative to control"}, "[15]": {"biological_target": "Dual specificity protein kinase CLK1 (Homo sapiens) (UniProt P49759)", "test": "Inhibition of CLK (unknown origin) in human 184-hTERT cells assessed as induction in alternative splicing effect in S6K skipped exon /canonical form incubated for 6 hrs by RT-PCR analysis", "assay_type": "cell-based", "details": "dose 0.2-5 µM", "in_short": "as §1"}, "[16]": {"biological_target": "Dual specificity protein kinase CLK1 (Homo sapiens) (UniProt P49759)", "test": "Inhibition of CLK (unknown origin) in human 184-hTERT cells assessed as induction in alternative splicing effect in CDC6-RARA level incubated for 6 hrs by RT-PCR analysis", "assay_type": "cell-based", "details": "dose 0.2-5 µM", "in_short": "as §1"}, "[17]": {"biological_target": "AMP-activated protein kinase (AMPK) alpha-1/beta-1/gamma-1 (Homo sapiens) (UniProt P54619+Q9Y478+Q13131)", "sequence (P54619 whole entry)": "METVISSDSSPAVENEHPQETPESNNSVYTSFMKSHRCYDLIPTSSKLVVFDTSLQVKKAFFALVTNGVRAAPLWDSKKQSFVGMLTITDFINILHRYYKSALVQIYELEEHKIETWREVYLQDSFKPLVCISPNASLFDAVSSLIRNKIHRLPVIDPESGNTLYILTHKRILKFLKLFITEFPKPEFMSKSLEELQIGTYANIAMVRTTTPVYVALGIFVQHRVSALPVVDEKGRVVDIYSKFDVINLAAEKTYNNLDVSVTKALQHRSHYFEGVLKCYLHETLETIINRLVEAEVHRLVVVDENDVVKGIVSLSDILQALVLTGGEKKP", "sequence (Q13131 whole entry partner)": "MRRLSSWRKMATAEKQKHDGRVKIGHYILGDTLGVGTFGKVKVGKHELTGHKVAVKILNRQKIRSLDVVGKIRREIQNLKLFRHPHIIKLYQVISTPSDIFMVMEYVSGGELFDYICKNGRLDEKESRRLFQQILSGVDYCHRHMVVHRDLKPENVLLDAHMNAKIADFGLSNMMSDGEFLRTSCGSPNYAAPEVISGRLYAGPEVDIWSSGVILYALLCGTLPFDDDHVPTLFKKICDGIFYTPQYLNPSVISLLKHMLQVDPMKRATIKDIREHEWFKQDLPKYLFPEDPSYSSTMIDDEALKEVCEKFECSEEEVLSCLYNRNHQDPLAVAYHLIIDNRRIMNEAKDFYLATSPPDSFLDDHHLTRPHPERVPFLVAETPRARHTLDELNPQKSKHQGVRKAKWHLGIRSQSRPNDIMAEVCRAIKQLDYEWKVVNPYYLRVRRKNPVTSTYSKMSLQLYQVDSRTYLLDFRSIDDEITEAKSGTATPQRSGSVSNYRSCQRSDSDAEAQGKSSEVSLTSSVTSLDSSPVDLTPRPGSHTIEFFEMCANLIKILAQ", "sequence (Q9Y478 2-270 partner limits assumed)": "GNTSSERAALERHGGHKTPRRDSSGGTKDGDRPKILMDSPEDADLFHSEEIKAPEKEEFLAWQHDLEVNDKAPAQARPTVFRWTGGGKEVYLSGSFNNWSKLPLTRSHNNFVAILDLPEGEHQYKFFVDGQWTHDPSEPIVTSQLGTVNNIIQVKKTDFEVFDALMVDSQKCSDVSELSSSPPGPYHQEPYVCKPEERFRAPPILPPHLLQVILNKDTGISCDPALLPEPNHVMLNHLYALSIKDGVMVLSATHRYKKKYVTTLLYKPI", "test": "Inhibition of AMPK A1/B1/G1 (unknown origin) at 100 nM in the presence of ATP by Kinome scan method relative to control", "assay_type": "protein-complex assay"}, "HCT-116 [18]": {"test_system": "HCT-116", "test": "Induction of apoptosis in human HCT-116 cells assessed as necrosis cells at 0.1 uM incubated for > 6 hrs by annexin V/PI staining based analysis (Rvb=0.55%)", "assay_type": "functional"}, "[19]": {"biological_target": "Mitogen-activated protein kinase 11 (Homo sapiens) (UniProt Q15759)", "sequence (Q15759 whole entry)": "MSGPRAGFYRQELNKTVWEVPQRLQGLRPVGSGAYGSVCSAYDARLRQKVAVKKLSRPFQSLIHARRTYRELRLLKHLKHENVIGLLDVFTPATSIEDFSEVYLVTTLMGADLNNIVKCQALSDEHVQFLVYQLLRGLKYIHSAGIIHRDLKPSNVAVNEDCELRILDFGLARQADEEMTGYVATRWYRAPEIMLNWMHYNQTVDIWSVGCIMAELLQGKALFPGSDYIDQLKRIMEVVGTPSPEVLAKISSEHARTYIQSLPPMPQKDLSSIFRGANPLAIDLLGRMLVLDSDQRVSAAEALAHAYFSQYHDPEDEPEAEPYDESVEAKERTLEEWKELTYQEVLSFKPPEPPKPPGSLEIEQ", "test": "Inhibition of MAPK11 (unknown origin) at 100 nM in the presence of ATP by Kinome scan method relative to control"}, "HCT-116 [20]": {"test_system": "HCT-116", "test": "Induction of cell cycle arrest in human HCT-116 cells assessed as S phase at 10 uM incubated for 24 hrs by flow cytometry analysis (Rvb=46.4%)", "assay_type": "functional"}, "[21]": {"biological_target": "Mitogen-activated protein kinase 14 (Homo sapiens) (UniProt Q16539)", "test": "Inhibition of MAPK14 (unknown origin) at 100 nM in the presence of ATP by Kinome scan method relative to control"}, "HCT-116 [22]": {"test_system": "HCT-116", "test": "Induction of cell cycle arrest in human HCT-116 cells assessed as G2/M phase at 1 uM incubated for 6 hrs by flow cytometry analysis (Rvb=25.8%)", "assay_type": "functional"}, "[23]": {"biological_target": "Dual specificity protein kinase CLK1 (Homo sapiens) (UniProt P49759)", "test": "Inhibition of CLK (unknown origin) in human HCT-116 cells assessed as induction in alternative splicing effect in S6K skipped exon /canonical form incubated for 6 hrs by RT-PCR analysis", "assay_type": "cell-based", "details": "dose 0.2-5 µM", "in_short": "as §1"}, "[24]": {"biological_target": "Ephrin type-B receptor 1 (Homo sapiens) (UniProt P54762)", "sequence (P54762 whole entry)": "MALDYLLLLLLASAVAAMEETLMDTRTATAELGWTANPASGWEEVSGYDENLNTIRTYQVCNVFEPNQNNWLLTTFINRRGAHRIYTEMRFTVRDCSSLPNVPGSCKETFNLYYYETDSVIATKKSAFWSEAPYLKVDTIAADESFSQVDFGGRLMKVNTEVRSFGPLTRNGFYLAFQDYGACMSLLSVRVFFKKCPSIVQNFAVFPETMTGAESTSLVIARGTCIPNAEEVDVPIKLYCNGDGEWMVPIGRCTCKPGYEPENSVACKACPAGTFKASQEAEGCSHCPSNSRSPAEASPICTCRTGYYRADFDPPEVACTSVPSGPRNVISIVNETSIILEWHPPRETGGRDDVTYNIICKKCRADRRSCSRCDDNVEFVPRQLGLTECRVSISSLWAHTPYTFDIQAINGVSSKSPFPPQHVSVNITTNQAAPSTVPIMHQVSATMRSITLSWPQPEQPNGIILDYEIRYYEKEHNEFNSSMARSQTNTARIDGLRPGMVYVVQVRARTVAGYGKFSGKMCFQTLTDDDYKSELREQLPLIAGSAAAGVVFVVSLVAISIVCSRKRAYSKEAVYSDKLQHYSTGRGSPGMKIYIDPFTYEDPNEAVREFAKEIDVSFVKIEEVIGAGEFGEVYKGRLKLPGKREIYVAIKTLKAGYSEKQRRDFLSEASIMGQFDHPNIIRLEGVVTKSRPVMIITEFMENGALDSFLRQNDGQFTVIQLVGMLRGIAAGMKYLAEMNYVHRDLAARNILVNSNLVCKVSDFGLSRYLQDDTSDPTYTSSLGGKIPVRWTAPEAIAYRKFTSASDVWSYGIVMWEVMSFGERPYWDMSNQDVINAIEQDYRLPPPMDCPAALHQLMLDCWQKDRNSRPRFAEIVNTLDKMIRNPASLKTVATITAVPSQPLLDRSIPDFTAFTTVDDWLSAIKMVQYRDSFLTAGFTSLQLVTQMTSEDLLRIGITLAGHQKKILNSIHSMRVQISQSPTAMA", "test": "Inhibition of EPHB1 (unknown origin) at 100 nM in the presence of ATP by Kinome scan method relative to control"}, "HCT-116 [25]": {"test_system": "HCT-116", "test": "Induction of apoptosis in human HCT-116 cells assessed as necrosis cells at 10 uM incubated for > 6 hrs by annexin V/PI staining based analysis (Rvb=0.55%)", "assay_type": "functional"}, "[26]": {"biological_target": "MAP kinase-activated protein kinase 2 (Homo sapiens) (UniProt P49137)", "test": "Inhibition of MAPKAPK2 (unknown origin) at 1000 nM in the presence of ATP by Kinome scan method relative to control"}, "[27]": {"biological_target": "Dual specificity tyrosine-phosphorylation-regulated kinase 3 (Homo sapiens) (UniProt O43781)", "test": "Inhibition of DYRK3 (unknown origin) at 1110 nM in the presence of ATP by Kinome scan method relative to control", "details": "time > 6.0 hrs"}, "[28]": {"biological_target": "Mitogen-activated protein kinase 9 (Homo sapiens) (UniProt P45984)", "test": "Inhibition of MAPK9 (unknown origin) at 1000 nM in the presence of ATP by Kinome scan method relative to control"}, "HCT-116 [29]": {"test_system": "HCT-116", "test": "Induction of cell cycle arrest in human HCT-116 cells assessed as G2/M phase at 10 uM incubated for 24 hrs by flow cytometry analysis (Rvb=17.9%)", "assay_type": "functional"}, "[30]": {"biological_target": "Mitogen-activated protein kinase 3 (Homo sapiens) (UniProt P27361)", "test": "Inhibition of MAPK3 (unknown origin) at 100 nM in the presence of ATP by Kinome scan method relative to control"}, "[31]": {"biological_target": "Dual specificity tyrosine-phosphorylation-regulated kinase 1B (Homo sapiens, UniProt Q9Y463)", "sequence (Q9Y463 whole entry, looked up)": "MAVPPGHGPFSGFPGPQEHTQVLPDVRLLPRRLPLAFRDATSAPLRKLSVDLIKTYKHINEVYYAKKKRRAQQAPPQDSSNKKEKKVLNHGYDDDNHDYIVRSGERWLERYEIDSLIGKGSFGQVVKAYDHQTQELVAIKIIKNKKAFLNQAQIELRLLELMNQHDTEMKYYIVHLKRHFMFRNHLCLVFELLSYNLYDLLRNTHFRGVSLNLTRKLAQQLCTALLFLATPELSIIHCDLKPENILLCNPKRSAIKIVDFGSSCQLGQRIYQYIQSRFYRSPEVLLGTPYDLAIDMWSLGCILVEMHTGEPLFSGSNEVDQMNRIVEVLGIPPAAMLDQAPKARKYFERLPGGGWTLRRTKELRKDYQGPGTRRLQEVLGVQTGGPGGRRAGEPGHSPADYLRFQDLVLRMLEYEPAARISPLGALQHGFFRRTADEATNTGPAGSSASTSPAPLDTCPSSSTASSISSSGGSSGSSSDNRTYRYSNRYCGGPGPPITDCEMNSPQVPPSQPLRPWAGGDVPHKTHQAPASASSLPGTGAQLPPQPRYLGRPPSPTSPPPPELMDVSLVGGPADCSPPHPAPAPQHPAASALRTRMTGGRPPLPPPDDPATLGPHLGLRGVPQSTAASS", "test": "Inhibition of DYRK1B (unknown origin) at 1110 nM in the presence of ATP by Kinome scan method relative to control", "details": "time > 6.0 hrs"}}}
{"smiles": "CN1CCN(C(=O)C(C)(C)c2ccc(C(=O)Nc3cn4cc(-c5ccncc5)ccc4n3)cc2)CC1", "note": "[T3-CLK]", "values": [{"measurement": "inhibition", "setting": "[1]", "value": 5, "unit": "%"}, {"measurement": "Activity", "setting": "HCT-116 [2]", "value": 1.5, "unit": "%"}, {"measurement": "Activity", "setting": "HCT-116 [3]", "value": 28.1, "unit": "%"}, {"measurement": "inhibition", "setting": "[4]", "value": 1, "unit": "%"}, {"measurement": "inhibition", "setting": "[5]", "value": "Dose-Dependent Effect"}, {"measurement": "inhibition", "setting": "[6]", "value": 13, "unit": "%"}, {"measurement": "inhibition", "setting": "[7]", "value": 7, "unit": "%"}, {"measurement": "inhibition", "setting": "[8]", "value": "Dose-Dependent Effect"}, {"measurement": "inhibition", "setting": "[9]", "value": 4, "unit": "%"}, {"measurement": "inhibition", "setting": "[10]", "value": 7, "unit": "%"}, {"measurement": "inhibition", "setting": "[11]", "value": -3, "unit": "%"}, {"measurement": "inhibition", "setting": "[12]", "value": 2, "unit": "%"}, {"measurement": "inhibition", "setting": "[13]", "value": -6, "unit": "%"}, {"measurement": "inhibition", "setting": "[14]", "value": 5, "unit": "%"}, {"measurement": "inhibition", "setting": "[15]", "value": "Dose-Dependent Effect"}, {"measurement": "inhibition", "setting": "[16]", "value": "Dose-Dependent Effect"}, {"measurement": "inhibition", "setting": "[17]", "value": -2, "unit": "%"}, {"measurement": "Activity", "setting": "HCT-116 [18]", "value": 0.75, "unit": "%"}, {"measurement": "inhibition", "setting": "[19]", "value": 1, "unit": "%"}, {"measurement": "Activity", "setting": "HCT-116 [20]", "value": 41, "unit": "%"}, {"measurement": "inhibition", "setting": "[21]", "value": 5, "unit": "%"}, {"measurement": "Activity", "setting": "HCT-116 [22]", "value": 34.6, "unit": "%"}, {"measurement": "inhibition", "setting": "[23]", "value": "Dose-Dependent Effect"}, {"measurement": "inhibition", "setting": "[24]", "value": 5, "unit": "%"}, {"measurement": "Activity", "setting": "HCT-116 [25]", "value": 0.86, "unit": "%"}, {"measurement": "inhibition", "setting": "[26]", "value": 2, "unit": "%"}, {"measurement": "inhibition", "setting": "[27]", "value": 4, "unit": "%"}, {"measurement": "inhibition", "setting": "[28]", "value": -1, "unit": "%"}, {"measurement": "Activity", "setting": "HCT-116 [29]", "value": 37.7, "unit": "%"}, {"measurement": "inhibition", "setting": "[30]", "value": 6, "unit": "%"}, {"measurement": "inhibition", "setting": "[31]", "value": 94, "unit": "%"}]}
